Data set [1] in a line: Lipid-water partition coefficient, logP of the compound. In kind it is physicochemical.
Data set [2] deals with T1, Aldehyde dehydrogenase 1A1 (Homo sapiens, UniProt P00352).
T1 sequence (P00352 whole entry): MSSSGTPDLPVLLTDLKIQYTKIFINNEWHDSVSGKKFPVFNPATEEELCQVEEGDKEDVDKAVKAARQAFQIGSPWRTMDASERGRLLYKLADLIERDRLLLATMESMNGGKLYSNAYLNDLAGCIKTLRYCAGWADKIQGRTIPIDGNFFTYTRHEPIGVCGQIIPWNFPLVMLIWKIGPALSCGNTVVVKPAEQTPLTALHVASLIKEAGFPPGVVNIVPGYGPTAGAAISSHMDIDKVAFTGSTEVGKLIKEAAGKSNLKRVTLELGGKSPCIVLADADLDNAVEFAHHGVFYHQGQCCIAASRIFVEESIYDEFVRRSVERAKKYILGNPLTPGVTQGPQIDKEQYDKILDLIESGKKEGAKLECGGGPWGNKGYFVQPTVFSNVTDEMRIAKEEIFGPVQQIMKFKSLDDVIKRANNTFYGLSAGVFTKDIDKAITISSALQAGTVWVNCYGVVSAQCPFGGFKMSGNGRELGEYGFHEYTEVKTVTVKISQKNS
The experiment in a line: Inhibition of human ALDH1A1 using propionaldehyde as substrate preincubated with enzyme for 15 mins followed by substrate addition in presence of NAD+ and measured for 5 mins by spectrophotometric analysis. An outline of the steps:
(§1)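 Human recombinant ALDH1A1, ALDH2 or ALDH3A1 preincubated with test compounds for 15 min at 25 °C. NADH absorbance read kinetically for 5 min. IC50 fitted from five concentrations vs %inhibition. Single-point final concentrations were 10 μM for ALDH1A1 and 100 μM for ALDH2 and ALDH3A1.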

Data set [3] deals with T2, Aldehyde dehydrogenase, mitochondrial (Homo sapiens, UniProt P05091).
T2 sequence (P05091 whole entry): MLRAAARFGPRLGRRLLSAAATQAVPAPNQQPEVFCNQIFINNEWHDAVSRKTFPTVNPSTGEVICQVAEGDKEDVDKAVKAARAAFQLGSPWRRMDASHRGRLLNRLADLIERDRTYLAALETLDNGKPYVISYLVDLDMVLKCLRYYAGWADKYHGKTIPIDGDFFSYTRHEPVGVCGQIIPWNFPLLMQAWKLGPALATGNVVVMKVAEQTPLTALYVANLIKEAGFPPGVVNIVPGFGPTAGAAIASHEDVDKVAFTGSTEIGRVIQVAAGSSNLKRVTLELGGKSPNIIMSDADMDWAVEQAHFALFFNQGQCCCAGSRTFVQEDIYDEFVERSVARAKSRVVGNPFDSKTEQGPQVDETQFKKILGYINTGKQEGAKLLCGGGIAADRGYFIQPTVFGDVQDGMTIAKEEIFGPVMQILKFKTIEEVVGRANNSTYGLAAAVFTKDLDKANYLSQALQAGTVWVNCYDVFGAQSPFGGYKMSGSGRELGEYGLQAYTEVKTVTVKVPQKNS
The data set can be described thus: Inhibition of human ALDH2 using acetaldehyde as substrate preincubated with enzyme for 15 mins followed by substrate addition in presence of NAD+ and measured for 5 mins by spectrophotometric analysis. An outline of the steps: as §1

The target in data set [4] is T3, Aldehyde dehydrogenase, dimeric NADP-preferring (Homo sapiens, UniProt P30838).
T3 sequence (P30838 whole entry): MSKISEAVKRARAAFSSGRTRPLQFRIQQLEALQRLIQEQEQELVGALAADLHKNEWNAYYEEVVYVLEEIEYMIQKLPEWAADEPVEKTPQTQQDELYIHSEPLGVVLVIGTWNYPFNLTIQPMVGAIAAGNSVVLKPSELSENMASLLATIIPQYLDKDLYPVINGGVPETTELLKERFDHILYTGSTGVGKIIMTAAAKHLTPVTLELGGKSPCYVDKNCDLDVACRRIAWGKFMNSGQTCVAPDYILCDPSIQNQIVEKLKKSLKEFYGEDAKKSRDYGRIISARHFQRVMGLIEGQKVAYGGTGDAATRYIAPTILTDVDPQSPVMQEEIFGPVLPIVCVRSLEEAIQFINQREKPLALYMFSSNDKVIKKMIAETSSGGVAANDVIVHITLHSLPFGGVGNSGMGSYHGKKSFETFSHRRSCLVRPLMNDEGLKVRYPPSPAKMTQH
The data set can be described thus: Inhibition of human ALDH3A1 using 4-nitrobenzaldehyde as substrate preincubated with enzyme for 15 mins followed by substrate addition in presence of NAD+ and measured for 5 mins by spectrophotometric analysis. An outline of the steps: as §1

Data set [5] deals with A549. The data set can be described thus: Anticancer activity against human A549 cells assessed as reduction in cell viability incubated for 19 hrs by MTT assay. In kind it is functional, cell-based. The gist of the method:
(§2)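 A549 and MIA PaCa-2 cells, chosen for high ALDH1A1 expression, were obtained from NCCS. Viability was measured by MTT. Combination arms paired mafosfamide with ALDH1A1 inhibitors. Combination indices were calculated with the Chou–Talalay equation.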
(In general: Formazan colour is commonly taken as a measure of viable cells.)

For data set [6], the system named is MIA PaCa-2. The experiment in a line: Anticancer activity against human MIAPaCa-2 cells assessed as reduction in cell viability incubated for 19 hrs by MTT assay. In kind it is functional, cell-based. The gist of the method:
as §2

Data set [7] concerns A549. The experiment in a line: Reversal of Mafosfamide resistance in human A549 cells assessed as increase in Mafosfamide sensitivity by measuring reduction in cell viability measured after 19 hrs in presence of Mafosfamide by MTT assay. The data set is classed as functional, cell-based. The gist of the method: as §2
The subject of data set [8] is MIA PaCa-2. The experiment in a line: Reversal of Mafosfamide resistance in human MIAPaCa-2 cells assessed as increase in Mafosfamide sensitivity by measuring reduction in cell viability measured after 19 hrs in presence of Mafosfamide by MTT assay. The data set is classed as functional, cell-based. The gist of the method:
as §2

The test system of data set [9] is A549. The experiment in a line: Synergistic anticancer activity against human A549 cells assessed as combination index incubated for 19 hrs in presence of Mafosfamide by MTT assay. In kind it is functional. The gist of the method: as §2
The test system of data set [10] is MIA PaCa-2. The data set can be described thus: Synergistic anticancer activity against human MIAPaCa-2 cells assessed as combination index incubated for 19 hrs in presence of Mafosfamide by MTT assay. The data set is classed as functional. The gist of the method: as §2
Data set [11] has as its system A549. The data set can be described thus: Anticancer activity against human A549 cells assessed as reduction in cell viability at 370 uM incubated for 19 hrs by MTT assay. The data set is classed as functional, cell-based.
Data set [12] concerns MIA PaCa-2. The experiment in a line: Anticancer activity against human MIAPaCa-2 cells assessed as reduction in cell viability at 315 uM incubated for 19 hrs by MTT assay. In kind it is functional, cell-based.
The target of data set [13] is T4, Aldehyde dehydrogenase 1A1 (Homo sapiens) (UniProt P00352).
T4 sequence (whole entry): T1 sequence (P00352 whole entry)
The experiment in a line: Inhibition of human ALDH1A1 using propionaldehyde as substrate at 10 uM preincubated with enzyme for 15 mins followed by substrate addition in presence of NAD+ and measured for 5 mins by spectrophotometric analysis. The conditions noted are these: time 20.0 min. An outline of the steps: as §1

The target of data set [14] is T5, Aldehyde dehydrogenase, mitochondrial (Homo sapiens) (UniProt P05091).
T5 sequence (whole entry): T2 sequence (P05091 whole entry)
The experiment in a line: Inhibition of human ALDH2 using acetaldehyde as substrate at 100 uM preincubated with enzyme for 15 mins followed by substrate addition in presence of NAD+ and measured for 5 mins by spectrophotometric analysis. The conditions noted are these: time 20.0 min. The gist of the method:
as §1

For data set [15], the target named is T6, Aldehyde dehydrogenase, dimeric NADP-preferring (Homo sapiens) (UniProt P30838).
T6 sequence (whole entry): T3 sequence (P30838 whole entry)
The data set can be described thus: Inhibition of human ALDH3A1 using 4-nitrobenzaldehyde as substrate at 100 uM preincubated with enzyme for 15 mins followed by substrate addition in presence of NAD+ and measured for 5 mins by spectrophotometric analysis. As to conditions: time 20.0 min. An outline of the steps: as §1

Structures are written as SMILES. The source made the active and inactive calls. The calls are words filed in the database; no cut-off is given here.

With `COc1ccc(-c2nc3ccccc3n2Cc2ccccc2)cc1`, the log partition coefficient (logP) – broadly, the decadic logarithm of the partition coefficient of the neutral form, usually between octanol and water – in data set [1] was found to be 4.19. The IC50 (as a rule, the midpoint of a concentration-inhibition curve) in [2] is 1.63 µM; in data set [3], “Not Active”; in data set [4], “Not Active”. For the same molecule, the outcome in the data set on A549 [5] and in the data set on MIA PaCa-2 [6] was inactive. Moreover, the outcome with A549 [7] and in the data set with MIA PaCa-2 [8] was Active. Further, the results for the CI in the data set on A549 [9] and in the data set with MIA PaCa-2 [10] were 0.74 and 0.84, respectively.

Take `c1ccc(Cn2c(-c3ccccc3)nc3ccccc32)cc1`: the logP in data set [1] was 4.19. For the same molecule, the figures for the half-inhibitory concentration (IC50) in [2], in data set [3] (read-out: IC50) and in [4] (read-out: IC50) were 8.67 µM, 95.6 µM and 98.3 µM, respectively.

With `CC(C)CCn1c(CN2CCN(C(=O)C3CC3)CC2)nc2c1c(=O)n(C)c(=O)n2C`, the outcome in the data set with A549 [7] and with MIA PaCa-2 [8] was Active.

With `Clc1ccc(-c2nc3ccccc3n2Cc2ccccc2)cc1`, the log partition coefficient (logP) in [1] turned out to be 4.73. Further, the values for the IC50 in data set [2], in data set [3] and in [4] were 0.32 µM, “Not Active” and “Not Active”, respectively. Moreover, the result in the data set on A549 [11], in the data set on MIA PaCa-2 [12], in the data set with A549 [7] and in the data set on MIA PaCa-2 [8] was Active. Moreover, the CI in the data set on A549 [9] came to 0.91; in the data set on MIA PaCa-2 [10] it was 0.98.

For the molecule `CN(C)c1ccc(-c2nc3ccccc3n2Cc2ccccc2)cc1`, the log partition coefficient (logP) in [1] was found to be 4.17. In addition, the IC50 is 0.55 µM in data set [2], “Not Active” in data set [3] and “Not Active” in data set [4]. Besides, the result in the data set with A549 [5] and in the data set with MIA PaCa-2 [6] was inactive. Moreover, the outcome with A549 [7] and in the data set with MIA PaCa-2 [8] was Active. In addition, the values for the CI in the data set on A549 [9] and in the data set on MIA PaCa-2 [10] were 0.69 and 0.81, respectively.

On to `CN(C)c1ccc(Cn2c(-c3ccc(N(C)C)cc3)nc3ccccc32)cc1`, for which the inhibition entry in data set [13], in [14] and in data set [15] was “inactive” throughout. Moreover, the logP in data set [1] turned out to be 4.02.

Source of the values: ChEMBL document CHEMBL5357037, “Scaffold hopping based designing of selective ALDH1A1 inhibitors to overcome cyclophosphamide resistance: synthesis and biological evaluation” (RSC Med Chem, 2024).
